From the M2OR odorant receptor database
Residue numbers refer to the chain shown, from its start.

Key:
Settings in all cases: stereoisomer not certain
O1440 = tested on: T1, O1440
T1 sequence (whole entry): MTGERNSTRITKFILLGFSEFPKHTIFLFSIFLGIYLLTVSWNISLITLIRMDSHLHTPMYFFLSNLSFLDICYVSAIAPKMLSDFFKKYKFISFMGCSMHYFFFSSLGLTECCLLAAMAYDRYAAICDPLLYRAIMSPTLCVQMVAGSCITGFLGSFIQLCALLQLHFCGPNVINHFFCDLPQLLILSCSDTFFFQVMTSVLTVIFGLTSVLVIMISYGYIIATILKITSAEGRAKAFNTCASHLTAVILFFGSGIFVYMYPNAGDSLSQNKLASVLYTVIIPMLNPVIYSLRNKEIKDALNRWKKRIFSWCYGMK
Method in brief: (§1)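 Transient luciferase assays in mammalian cell lines were common, though methods varied by source. The values come from published papers and their supplementary material, with extra details from the original authors when needed. Responsive refers to a measured signal the original authors judged statistically different from baseline, and non-responsive (inactive) to the remainder.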

O10R2 I170L = tested on: T2, O10R2 I170L
T2 sequence (whole entry): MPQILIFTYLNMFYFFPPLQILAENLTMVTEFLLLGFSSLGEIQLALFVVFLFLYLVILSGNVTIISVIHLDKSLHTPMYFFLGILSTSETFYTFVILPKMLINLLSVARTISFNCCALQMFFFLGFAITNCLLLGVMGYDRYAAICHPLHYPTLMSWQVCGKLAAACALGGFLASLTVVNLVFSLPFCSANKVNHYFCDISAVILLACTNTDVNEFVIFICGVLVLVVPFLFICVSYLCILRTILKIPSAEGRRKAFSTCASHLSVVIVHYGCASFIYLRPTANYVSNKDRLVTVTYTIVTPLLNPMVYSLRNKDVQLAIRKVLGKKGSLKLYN
Method in brief: as §1

O10T2 I137M = tested on: T3, O10T2 I137M
T3 sequence (whole entry): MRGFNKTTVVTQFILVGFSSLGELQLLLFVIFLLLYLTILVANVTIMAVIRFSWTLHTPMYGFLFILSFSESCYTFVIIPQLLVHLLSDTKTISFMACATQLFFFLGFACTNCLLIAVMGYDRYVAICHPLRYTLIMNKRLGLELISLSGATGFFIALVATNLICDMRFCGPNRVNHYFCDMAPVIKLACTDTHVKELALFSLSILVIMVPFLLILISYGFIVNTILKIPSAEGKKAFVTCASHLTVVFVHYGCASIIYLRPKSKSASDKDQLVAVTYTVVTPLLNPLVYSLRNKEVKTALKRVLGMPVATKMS
Method in brief: as §1

O10V1 Q123R = tested on: T4, O10V1 Q123R
T4 sequence (whole entry): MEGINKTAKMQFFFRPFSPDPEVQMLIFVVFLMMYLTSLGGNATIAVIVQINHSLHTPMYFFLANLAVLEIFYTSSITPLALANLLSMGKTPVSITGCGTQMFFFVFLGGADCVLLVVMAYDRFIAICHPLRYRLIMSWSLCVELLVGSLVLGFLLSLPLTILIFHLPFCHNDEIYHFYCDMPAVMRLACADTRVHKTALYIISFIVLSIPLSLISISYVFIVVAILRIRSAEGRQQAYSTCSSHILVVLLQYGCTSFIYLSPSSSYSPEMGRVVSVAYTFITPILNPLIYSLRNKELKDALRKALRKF
Method in brief: as §1

O10X1 N4T R181S = tested on: T5, O10X1 N4T R181S
T5 sequence (whole entry): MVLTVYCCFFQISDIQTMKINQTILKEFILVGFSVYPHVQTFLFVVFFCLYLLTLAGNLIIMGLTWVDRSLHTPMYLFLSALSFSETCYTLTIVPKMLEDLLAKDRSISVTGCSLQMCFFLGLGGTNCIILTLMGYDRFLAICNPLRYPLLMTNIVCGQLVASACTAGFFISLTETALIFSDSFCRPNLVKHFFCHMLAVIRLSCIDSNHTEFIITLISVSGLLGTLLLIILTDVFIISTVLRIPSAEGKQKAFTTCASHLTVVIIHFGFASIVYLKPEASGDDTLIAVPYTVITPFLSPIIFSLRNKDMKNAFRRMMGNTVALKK
Method in brief: as §1

O11G2 F3I I99N V116I = tested on: T6, O11G2 F3I I99N V116I
T6 sequence (whole entry): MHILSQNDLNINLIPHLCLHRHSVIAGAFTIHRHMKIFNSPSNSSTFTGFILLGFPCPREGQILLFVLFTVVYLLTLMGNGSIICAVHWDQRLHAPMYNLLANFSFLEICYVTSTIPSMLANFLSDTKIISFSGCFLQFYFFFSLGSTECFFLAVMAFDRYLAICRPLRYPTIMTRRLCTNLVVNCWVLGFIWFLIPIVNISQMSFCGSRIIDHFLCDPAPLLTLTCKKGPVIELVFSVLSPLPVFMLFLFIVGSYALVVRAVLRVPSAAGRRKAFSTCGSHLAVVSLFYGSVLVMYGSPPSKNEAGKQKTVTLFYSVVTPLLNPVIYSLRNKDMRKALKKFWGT
Method in brief: as §1

O11H1 M240V = tested on: T7, O11H1 M240V
T7 sequence (whole entry): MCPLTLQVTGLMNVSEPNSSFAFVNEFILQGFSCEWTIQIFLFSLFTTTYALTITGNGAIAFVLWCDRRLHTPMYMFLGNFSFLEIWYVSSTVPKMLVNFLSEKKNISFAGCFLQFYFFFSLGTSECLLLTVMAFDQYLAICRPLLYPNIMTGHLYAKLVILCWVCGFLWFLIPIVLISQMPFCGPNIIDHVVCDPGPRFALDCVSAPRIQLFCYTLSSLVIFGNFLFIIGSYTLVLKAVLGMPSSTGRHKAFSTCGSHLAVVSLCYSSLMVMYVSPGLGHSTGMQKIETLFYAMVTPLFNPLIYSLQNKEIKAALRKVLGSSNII
Method in brief: as §1

O11H6 I107T = tested on: T8, O11H6 I107T
T8 sequence (whole entry): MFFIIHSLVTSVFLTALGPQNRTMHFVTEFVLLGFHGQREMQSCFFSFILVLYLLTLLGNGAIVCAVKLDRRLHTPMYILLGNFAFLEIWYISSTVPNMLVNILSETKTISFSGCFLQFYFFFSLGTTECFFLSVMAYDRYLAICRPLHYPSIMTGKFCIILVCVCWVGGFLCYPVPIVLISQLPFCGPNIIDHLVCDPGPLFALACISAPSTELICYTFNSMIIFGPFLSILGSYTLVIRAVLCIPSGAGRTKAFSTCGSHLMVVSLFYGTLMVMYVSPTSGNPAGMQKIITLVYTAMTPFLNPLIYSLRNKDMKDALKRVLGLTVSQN
Method in brief: as §1

O11HC C156Y V240M = tested on: T9, O11HC C156Y V240M
T9 sequence (whole entry): T7 sequence (whole entry) with S33T, R68W, V240M
Method in brief: as §1

O12D2 S104F = tested on: T10, O12D2 S104F
T10 sequence (whole entry): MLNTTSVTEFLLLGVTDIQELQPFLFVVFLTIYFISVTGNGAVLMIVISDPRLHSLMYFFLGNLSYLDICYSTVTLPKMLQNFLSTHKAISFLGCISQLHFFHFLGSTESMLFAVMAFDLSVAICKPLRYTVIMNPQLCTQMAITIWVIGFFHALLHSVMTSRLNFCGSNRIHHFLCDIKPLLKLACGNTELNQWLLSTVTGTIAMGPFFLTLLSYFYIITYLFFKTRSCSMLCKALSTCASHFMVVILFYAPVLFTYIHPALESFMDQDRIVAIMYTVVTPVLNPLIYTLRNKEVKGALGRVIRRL
Method in brief: as §1

O13C2 H6Q = tested on: T11, O13C2 H6Q
T11 sequence (whole entry): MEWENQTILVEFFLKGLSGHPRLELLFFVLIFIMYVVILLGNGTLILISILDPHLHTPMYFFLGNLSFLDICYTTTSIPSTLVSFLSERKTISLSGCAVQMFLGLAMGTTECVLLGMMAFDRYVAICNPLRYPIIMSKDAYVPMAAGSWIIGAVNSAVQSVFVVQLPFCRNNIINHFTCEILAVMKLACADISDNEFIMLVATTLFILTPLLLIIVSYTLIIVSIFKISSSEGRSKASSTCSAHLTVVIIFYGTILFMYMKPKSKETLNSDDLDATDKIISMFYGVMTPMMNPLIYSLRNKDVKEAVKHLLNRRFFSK
Method in brief: as §1

O13C8 A19D = tested on: T12, O13C8 A19D
T12 sequence (whole entry): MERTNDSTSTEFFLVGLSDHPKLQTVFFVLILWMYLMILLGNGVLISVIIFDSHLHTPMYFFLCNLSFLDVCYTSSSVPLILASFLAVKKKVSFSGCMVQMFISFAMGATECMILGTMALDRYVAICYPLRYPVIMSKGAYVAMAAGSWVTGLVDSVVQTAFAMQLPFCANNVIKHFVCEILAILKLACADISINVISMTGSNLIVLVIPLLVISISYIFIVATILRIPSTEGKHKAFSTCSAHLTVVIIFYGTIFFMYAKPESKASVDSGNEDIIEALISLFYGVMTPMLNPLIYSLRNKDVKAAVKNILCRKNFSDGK
Method in brief: as §1

O13C9 H17L V19G L23H = tested on: T13, O13C9 H17L V19G L23H
T13 sequence (whole entry): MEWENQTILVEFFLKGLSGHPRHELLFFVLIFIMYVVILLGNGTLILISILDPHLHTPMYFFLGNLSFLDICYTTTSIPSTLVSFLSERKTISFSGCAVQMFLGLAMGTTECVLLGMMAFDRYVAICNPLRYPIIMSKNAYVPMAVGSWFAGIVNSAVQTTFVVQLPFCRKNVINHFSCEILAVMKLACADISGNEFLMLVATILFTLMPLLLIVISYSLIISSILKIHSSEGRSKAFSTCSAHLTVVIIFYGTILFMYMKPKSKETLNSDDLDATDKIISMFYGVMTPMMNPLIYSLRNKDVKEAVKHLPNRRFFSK
Method in brief: as §1

O13C9 Q6H = tested on: T14, O13C9 Q6H
T14 sequence (whole entry): T13 sequence (whole entry) with Q6H, L17H, G19V, H23L
Method in brief: as §1

O13F1 F18S T254M = tested on: T15, O13F1 F18S T254M
T15 sequence (whole entry): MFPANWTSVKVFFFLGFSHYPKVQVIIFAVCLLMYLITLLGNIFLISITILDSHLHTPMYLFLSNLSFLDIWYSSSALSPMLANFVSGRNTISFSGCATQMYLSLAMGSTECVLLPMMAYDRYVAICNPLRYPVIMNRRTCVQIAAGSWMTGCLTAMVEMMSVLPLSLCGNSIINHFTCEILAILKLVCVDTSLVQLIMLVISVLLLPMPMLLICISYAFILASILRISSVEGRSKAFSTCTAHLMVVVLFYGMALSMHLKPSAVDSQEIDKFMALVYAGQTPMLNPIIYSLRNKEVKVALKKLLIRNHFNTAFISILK
Method in brief: as §1

O13F1 F18S = tested on: T16, O13F1 F18S
T16 sequence (whole entry): T15 sequence (whole entry) with M254T
Method in brief: as §1

O13G1 K46I M146L = tested on: T17, O13G1 K46I M146L
T17 sequence (whole entry): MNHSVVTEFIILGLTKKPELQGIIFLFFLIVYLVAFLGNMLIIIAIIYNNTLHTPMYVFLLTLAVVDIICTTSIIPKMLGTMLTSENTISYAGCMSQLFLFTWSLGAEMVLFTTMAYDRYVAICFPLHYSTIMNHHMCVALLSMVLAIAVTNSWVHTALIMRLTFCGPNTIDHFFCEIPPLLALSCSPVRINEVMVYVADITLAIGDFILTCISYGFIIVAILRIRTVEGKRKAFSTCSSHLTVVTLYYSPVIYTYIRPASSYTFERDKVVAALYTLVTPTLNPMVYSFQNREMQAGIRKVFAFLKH
Method in brief: as §1

O13G1 = tested on: T18, O13G1
T18 sequence (whole entry): T17 sequence (whole entry) with I46K, I132V, L146M
Method in brief: as §1

O13H1 Y266S = tested on: T19, O13H1 Y266S
T19 sequence (whole entry): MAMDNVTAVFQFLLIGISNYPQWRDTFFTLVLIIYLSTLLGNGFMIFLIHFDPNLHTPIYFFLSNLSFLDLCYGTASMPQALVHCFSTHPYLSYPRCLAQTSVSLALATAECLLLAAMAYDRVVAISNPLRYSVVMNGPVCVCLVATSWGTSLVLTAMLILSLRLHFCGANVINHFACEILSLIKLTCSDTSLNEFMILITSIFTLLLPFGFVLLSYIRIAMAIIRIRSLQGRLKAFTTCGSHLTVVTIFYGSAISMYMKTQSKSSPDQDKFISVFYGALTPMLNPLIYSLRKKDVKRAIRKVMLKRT
Method in brief: as §1

O13J1 = tested on: T20, O13J1
T20 sequence (whole entry): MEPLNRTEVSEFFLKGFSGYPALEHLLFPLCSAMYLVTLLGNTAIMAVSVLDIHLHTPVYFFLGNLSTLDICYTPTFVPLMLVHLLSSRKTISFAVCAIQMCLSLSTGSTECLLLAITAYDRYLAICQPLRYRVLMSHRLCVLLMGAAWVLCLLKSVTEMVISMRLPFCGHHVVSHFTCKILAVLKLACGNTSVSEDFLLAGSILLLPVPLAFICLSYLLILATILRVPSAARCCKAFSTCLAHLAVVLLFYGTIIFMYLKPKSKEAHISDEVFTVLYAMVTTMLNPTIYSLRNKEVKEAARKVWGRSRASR
Method in brief: as §1

Measured: odorant receptor agonist call

CC1C(C)(C)C2=C(C(=O)CCC2)C1(C)C (stereo not given)
inactive: O1440

O=C1CCCCCCCCCC1
inactive: O1440

CC1=C(O)C(=O)OC1C (stereo not given)
not listed: O1440
inactive: all other assays above

CC1CCCCCCCCCCCCC(=O)C1 (stereo not given)
active: O1440

CCCCCCC=CCCC=O
not listed: O1440 | O13F1 F18S T254M
inactive: all other assays above
